PLC-gamma1 inh – PLC-gamma1 enzyme inhibitors, primary screen, biochemical, fluorescence, purified enzyme; AID 720700, 2013; fluorogenic substrate; inhibition, % at 12.2 µM; 0.84% of 370,000 active; 1-phosphatidylinositol 4,5-bisphosphate phosphodiesterase gamma-1 (Homo sapiens), P19174; in the data active means inhibition above about 9.5%
DDE Tn6 FP inh – inhibitors of Tn6 peptide binding to fibrin DD(E), primary screen, biochemical, fluorescence polarization, human fibrin, Tn6 probe | Fibrinogen beta chain (Homo sapiens), P02675 | inhibition, % at 8.3 µM | Fibrin DD(E) TRITC-Tn6 fluorescence polarization displacement | 0.21% of 370,000 active | AID 720509, 2013;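 active means inhibition above a per-campaign cutoff: mean of compounds within control limits plus 3 SD, cut at about 15% in these data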
proKLK7 act – proKLK7 zymogen activators, primary screen, biochemical, fluorescence intensity | Kallikrein-7 (Homo sapiens), P49862 | purified proKLK7, EDANS-DABCYL substrate fluorescence; 100% is mature enzyme control, 0% vehicle | activation, % at 7 µM | 0.9% of 370,000 active | AID 652039, 2013;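 active means activation above the mean of all tested compounds plus 3 SD, computed per campaign excluding outliers beyond control limits, cut at about 13% in these data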
PLCb3 inh – human PLC-beta3 inhibitors, primary screen, biochemical, fluorescence; Purified PLC-beta3, fluorogenic substrate; inhibition, % at 12.2 µM; 0.18% of 370,000 active; in the data active means inhibition above about 11%
CendR NRP1 mod – modulators of CendR peptide binding to NRP-1, primary screen, biochemical, fluorescence polarization, uHTS. Neuropilin-1 (Homo sapiens), O14786. FAM-RPARPAR peptide binding to NRP-1. inhibition, % at 25 µM. 0.85% of 360,000 active;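 active means inhibition or corrected inhibition above about 18%, plus a signal ratio from 0.5 to 1.5, limit read from the data, passing the limit was not always enough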
Target sequence (O14786 whole entry, looked up): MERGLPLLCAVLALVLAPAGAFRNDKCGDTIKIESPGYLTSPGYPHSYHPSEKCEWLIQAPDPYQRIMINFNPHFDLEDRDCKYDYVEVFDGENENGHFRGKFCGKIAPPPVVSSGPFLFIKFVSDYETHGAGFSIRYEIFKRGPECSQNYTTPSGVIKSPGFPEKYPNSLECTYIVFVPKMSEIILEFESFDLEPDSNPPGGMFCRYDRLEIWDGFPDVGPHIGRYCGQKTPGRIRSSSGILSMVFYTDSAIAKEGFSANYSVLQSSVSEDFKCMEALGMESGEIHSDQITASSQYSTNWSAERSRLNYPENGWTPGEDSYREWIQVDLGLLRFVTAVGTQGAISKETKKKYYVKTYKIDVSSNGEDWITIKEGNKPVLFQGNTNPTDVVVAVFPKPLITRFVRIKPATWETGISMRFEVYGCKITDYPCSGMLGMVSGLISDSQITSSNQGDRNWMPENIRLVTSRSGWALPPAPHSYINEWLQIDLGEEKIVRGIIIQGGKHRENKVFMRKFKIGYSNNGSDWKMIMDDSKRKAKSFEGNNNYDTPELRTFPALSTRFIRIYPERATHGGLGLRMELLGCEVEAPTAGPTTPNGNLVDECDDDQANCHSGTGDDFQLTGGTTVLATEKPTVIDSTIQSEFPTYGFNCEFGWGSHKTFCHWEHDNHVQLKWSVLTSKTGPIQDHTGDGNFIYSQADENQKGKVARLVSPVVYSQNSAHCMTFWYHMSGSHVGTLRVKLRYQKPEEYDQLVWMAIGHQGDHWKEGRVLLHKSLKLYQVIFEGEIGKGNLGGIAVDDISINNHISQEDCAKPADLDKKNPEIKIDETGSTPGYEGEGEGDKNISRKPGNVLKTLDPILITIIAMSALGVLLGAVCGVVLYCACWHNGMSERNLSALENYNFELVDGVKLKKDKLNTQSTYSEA
Tn7 DDE FP – inhibitors of Tn7 peptide binding to fibrin DD(E), primary screen, biochemical, fluorescence polarization, human fibrin, Tn7 probe; Fibrinogen beta chain (Homo sapiens), P02675; FP displacement of FITC-Tn7 peptide from fibrin DD(E); 0% = median of compound wells per plate; inhibition, % at 8.3 µM; 0.13% of 370,000 active; AID 720508, 2013;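 active means inhibition above the mean of compounds falling within the control limits plus 3 SD of them, cut at about 14% in these data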
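assay system = human clot-derived fibrin DD(E) complex | quantity = Fibrin-DD(E) at 2 µM final | timing = 10 min preincubation, 3 h with tracer, room temperature | signal = fluorescence polarization | measure = percent inhibition | benchmarks = high control wells with 10 µM unlabelled Aha-Tn7 peptide (full inhibition) | replicates = singlicate testing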
Hits are given with their value; . = inactive; / = no result given. A selection: hits, their analogues and other compounds. The true share with any hit is near 3%.

SMILES	PLC-gamma1 inh	DDE Tn6 FP inh	proKLK7 act	PLCb3 inh	CendR NRP1 mod	Tn7 DDE FP
Cc1oc2c(O)c(O)ccc2c(=O)c1-c1ccc(Cl)cc1	.	.	.	.	.	.
COc1cccc(NC(=S)NCc2ccc3c(c2)cc(C)n3C)c1	.	.	.	.	.	.
COC(=O)c1cc(-c2cccc(C(C)C)c2)c(=O)n2c1CCC2	.	.	.	.	/	.
O=C1CCC[C@H]2C[C@H](NCc3cccnc3)CC[C@]23CCCN13	.	.	/	.	/	.
O=C(NC1CCCCN(Cc2ccc(OC(F)(F)F)cc2)C1=O)c1cccc(F)c1 (stereo unspecified)	.	.	.	.	/	.
Cc1cc2cc(CNC(=O)CCC(=O)O)ccc2n1C	.	.	.	.	.	.
Cc1cc(C(=O)OCC(=O)Nc2cccc(S(=O)(=O)N(C)C)c2)c(C)o1	.	.	.	.	24	.
CC(C)=CC(O)C/C(C)=C/COc1ccc2ccc(=O)oc2c1 (stereo unspecified)	.	.	.	.	26	.
Cc1ccc(CC(=S)N2CCOCC2)cc1	.	.	.	.	.	.
O=C(OCc1cc2ccccc2[nH]c1=O)c1ccncc1	.	.	.	.	32	.
COc1cccc(C(=O)NC2CC3CCCC(C2)N3CC(=O)Nc2ccccc2)c1 (stereo unspecified)	.	.	.	.	.	.
O=C(NCCc1c[nH]c2ccccc12)c1ccc2c(c1)ncn2C1CCCCC1	.	.	.	.	/	.
NC(=O)CC[C@@H]1NC(=O)[C@H](CO)NC(=O)c2cc([N+](=O)[O-])cc(I)c2OCC[C@@H](C(N)=O)NC1=O	14	.	.	.	.	.
Cc1ccc(NC(=O)c2ccc(CS(=O)(=O)Cc3ccccc3C)o2)c(C)c1	.	.	.	.	/	.
COc1ccc(-n2c(SCC(=O)Nc3ccccc3-c3ccccc3)nnc2-c2ccccc2)cc1	.	.	.	.	/	.
Cc1cc(C)nc(SCCN2CCCCC2)n1	13	.	.	.	.	.
COc1ccccc1NC(=O)C1=C(C)NC(=O)NC1c1ccccc1F (stereo unspecified)	.	.	.	.	20	.
NC(=O)CC[C@H](NC(=O)c1ccc(F)cc1)C(=O)N1CCN(Cc2ccc3c(c2)OCO3)CC1	.	.	.	.	21	.
CCOC(=O)C1CCN(S(=O)(=O)c2ccc3c(c2)CCN3C(=O)C2CCC2)CC1	/	/	/	/	22	/
O=C(NN=C1CCCCCC1)c1cccnc1	.	.	.	.	.	.
CC(C)(C)OC(=O)NCCc1n[nH]c(=S)o1	.	.	.	.	27	.
Nc1nnc(CSCc2ccc(Cl)cc2)s1	.	.	.	.	.	.
CCN(C(=O)COc1ccc(C(C)=O)cc1)c1cccc2ccccc12	.	.	.	.	36.0	.
NC(=O)C1CCCN1 (stereo unspecified)	.	.	.	.	22	.
COC(=O)[C@]12C[C@H](CC(=O)N3CCSCC3)C(=O)N(CCc3ccc(OC)c(OC)c3)C1=C[C@H](C(C)C)O[C@@H]2C1CC1	.	.	.	.	/	.
CCOC(=O)c1nn(-c2ccc3c(c2)OCO3)cc1O	.	.	32	.	.	.
CN(C)c1ncnc2c1ncn2C1CCCCO1 (stereo unspecified)	.	.	.	.	.	.
COc1cc(C(O)c2nc(-c3cc(F)cc(F)c3)cs2)ccc1F (stereo unspecified)	.	.	.	.	.	.

High-throughput results (PubChem BioAssay)
